From ChEMBL document CHEMBL4014335, “Activation of Phenyl 4-(2-Oxo-3-alkylimidazolidin-1-yl)benzenesulfonates Prodrugs by CYP1A1 as New Antimitotics Targeting Breast Cancer Cells” (J Med Chem, 2017) come the findings set out here.

Active and inactive are the calls of the source. The calls are words filed in the database; no cut-off is given here.

Data set [1] has as its system MCF7. The data set can be described thus: Cell cycle arrest in human MCF7 cells assessed as accumulation at subG1 phase at 8 nM after 24 hrs by DAPI-staining based FACS analysis (reference value: 1.4%). Format: functional. In general terms: In flow cytometry, cells or beads pass a laser one at a time.
The subject of data set [2] is MDA-MB-468. Description: Cell cycle arrest in human MDA-MB-468 cells assessed as accumulation at G0/G1 phase at 8 nM after 24 hrs by DAPI-staining based FACS analysis (reference value: 63.3%). The format is functional.
The subject of data set [3] is MDA-MB-468. Description: Cell cycle arrest in human MDA-MB-468 cells assessed as accumulation at subG1 phase at 8 nM after 24 hrs by DAPI-staining based FACS analysis (reference value: 0.2%). The format is functional.
For the next data set, the system named is HT-29. Description: Antiproliferative activity against human HT-29 cells after 48 hrs by SRB assay. Format: functional, cell-based. To be noted: HT-29, 48 h. The procedure, abridged:
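SRB assay run as in the NCI screen with slight modifications. Seeding: HT-29 5.0 x 10^3, M21 3.5 x 10^3, MCF7 7.5 x 10^3 cells; cells preincubated 24 h. Drug in DMSO added at 0.75 to 1.0 x 10^5 nM for 48 h. TCA fixation, sulforhodamine B staining, absorbance 530-565 nm. At least two experiments in triplicate; runs accepted only when relative SD < 10%.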
Background: In SRB staining, fixed cells bind dye roughly in proportion to their protein.

A short description of data set [4]: Selectivity ratio of IC50 for human HT-29 cells to IC50 for human MCF7 cells. The format is functional. The procedure, abridged: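 Ratio is IC50 in reference line over IC50 in sensitive line. […] Cells in DMEM with 5% calf serum at 37 °C. At least two experiments, triplicate cultures; assay accepted when relative SD < 10%.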
Data set [5] has as its system MCF7. Description: Cell cycle arrest in human MCF7 cells assessed as accumulation at subG1 phase at 50 nM after 24 hrs by DAPI-staining based FACS analysis (reference value: 1.4%). Format: functional.
The next data set deals with MDA-MB-231. Description: Antiproliferative activity against ER/PR/HER2 deficient human MDA-MB-231 cells after 72 hrs in presence of phenol red by SRB assay. The format is functional, cell-based. The procedure, abridged: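 SRB antiproliferative assay (modified NCI protocol). Cells seeded per well (SK-BR-3, MDA-MB-231, T47D, HT-1080, HT-1080 CYP1A1 and empty-vector: 3.0 x 10^3; MDA-MB-468: 5.0 x 10^3; MCF7: 7.5 x 10^3), preincubated 24 h. DMSO-solubilized drug added at 0.75 to 1.0 x 10^5 nM, then 72 h. Fixed with cold 10% TCA, stained with 0.1% sulforhodamine B, absorbance read at 530-565 nm. At least two experiments, triplicate cultures.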

Data set [6] is filed under the species Homo sapiens. Description: Destabilization of microtubule network in human MCF7 cells at 50 nM after 24 hrs by fluorescence microscopic analysis. The format is cell-based.
The species entered for data set [7] is Homo sapiens. Description: Destabilization of microtubule network in human MDA-MB-231 cells at 50 nM after 24 hrs by fluorescence microscopic analysis. Format: cell-based.
Data set [8] relates to MDA-MB-468. Description: Cytotoxicity against human MDA-MB-468 cells after 72 hrs in presence of CYP1A1 inhibitor alpha-naphthoflavone by SRB assay. Format: functional, cell-based. The method, boiled down:
(§1)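 MDA-MB-468 cells co-incubated for 72 h with drug plus a subtoxic concentration of a CYP inhibitor. Viability read by SRB assay: TCA fixation, sulforhodamine B staining, absorbance at 530-565 nm.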

Data set [9] relates to MDA-MB-468. Description: Cytotoxicity against human MDA-MB-468 cells after 72 hrs in presence of CYP1A1 inhibitor quercetin by SRB assay. Format: functional, cell-based. The method, boiled down: (§2)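 MDA-MB-468 cells (5.0 x 10^3/well) seeded and incubated 24 h. Drug freshly dissolved in DMSO, given at 0.75 to 1.0 x 10^5 nM, together with subtoxic CYP inhibitor, for 72 h. Cells fixed with cold 10% TCA and stained with 0.1% sulforhodamine B. Bound dye taken up in 10 mM Tris, absorbance read at 530-565 nm. At least two experiments, triplicate cultures.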

Data set [10] has as its system MDA-MB-468. The data set can be described thus: Cytotoxicity against human MDA-MB-468 cells after 72 hrs in presence of CYP1A1 inhibitor tacrine by SRB assay. Format: functional, cell-based. The method, boiled down: as §2
For data set [11], the system named is MDA-MB-468. The data set can be described thus: Cytotoxicity against human MDA-MB-468 cells after 72 hrs in presence of CYP inhibitor aniline by SRB assay. The format is functional, cell-based. The method, boiled down:
as §1

The subject of data set [12] is MDA-MB-468. The data set can be described thus: Cytotoxicity against human MDA-MB-468 cells after 72 hrs in presence of CYP inhibitor curcumin by SRB assay. Format: functional, cell-based. The method, boiled down:
as §1

Another data set has as its target T1, Cytochrome P450 1A2 (Homo sapiens, UniProt P05177).
T1 sequence (P05177 whole entry): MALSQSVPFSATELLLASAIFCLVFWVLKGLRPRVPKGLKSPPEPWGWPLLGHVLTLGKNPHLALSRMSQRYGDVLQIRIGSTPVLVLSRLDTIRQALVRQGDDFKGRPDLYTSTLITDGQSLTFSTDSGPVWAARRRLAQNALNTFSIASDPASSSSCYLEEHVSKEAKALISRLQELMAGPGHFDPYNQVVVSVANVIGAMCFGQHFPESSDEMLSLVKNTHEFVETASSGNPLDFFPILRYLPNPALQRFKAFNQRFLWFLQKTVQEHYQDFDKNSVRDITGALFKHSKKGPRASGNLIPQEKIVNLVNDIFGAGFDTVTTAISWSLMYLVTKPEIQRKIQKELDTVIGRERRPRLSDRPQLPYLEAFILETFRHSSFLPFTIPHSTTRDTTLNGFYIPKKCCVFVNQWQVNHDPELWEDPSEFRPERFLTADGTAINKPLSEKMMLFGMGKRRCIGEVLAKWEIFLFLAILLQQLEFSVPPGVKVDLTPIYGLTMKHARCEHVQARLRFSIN
The data set can be described thus: Prodrug activation assessed as human supersomes CYP1A2-mediated 3,4,5-trimethoxyphenyl 4-(2-oxoimidazolidin-1-yl)benzenesulfonate formation after 4 hrs by HPLC-MS analysis. Format: ADME. To be noted: recombinant enzyme.

The target in another data set is T2, Cytochrome P450 1B1 (Homo sapiens, UniProt Q16678).
T2 sequence (Q16678 whole entry): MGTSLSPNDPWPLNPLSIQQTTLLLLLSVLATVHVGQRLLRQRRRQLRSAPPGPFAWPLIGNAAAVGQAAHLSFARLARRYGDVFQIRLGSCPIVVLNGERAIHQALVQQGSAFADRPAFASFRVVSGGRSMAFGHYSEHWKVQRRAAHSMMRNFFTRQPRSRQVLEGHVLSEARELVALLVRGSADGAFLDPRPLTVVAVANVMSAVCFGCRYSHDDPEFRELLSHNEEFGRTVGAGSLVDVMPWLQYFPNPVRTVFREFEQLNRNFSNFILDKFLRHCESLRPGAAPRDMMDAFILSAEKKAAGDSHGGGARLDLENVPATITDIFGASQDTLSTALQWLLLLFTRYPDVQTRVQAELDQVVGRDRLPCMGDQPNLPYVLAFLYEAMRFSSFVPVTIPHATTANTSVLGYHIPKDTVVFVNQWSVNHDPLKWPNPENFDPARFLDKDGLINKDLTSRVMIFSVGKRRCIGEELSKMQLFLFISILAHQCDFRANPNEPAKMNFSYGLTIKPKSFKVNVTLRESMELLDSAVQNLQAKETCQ
Description: Prodrug activation assessed as human supersomes CYP1B1-mediated 3,4,5-trimethoxyphenyl 4-(2-oxoimidazolidin-1-yl)benzenesulfonate formation after 4 hrs by HPLC-MS analysis. To be noted: recombinant enzyme. Format: ADME.

In another data set the target is Cytochrome P450 3A4 (Homo sapiens, UniProt P08684). The data set can be described thus: Prodrug activation assessed as human supersomes CYP3A4-mediated 3,4,5-trimethoxyphenyl 4-(2-oxoimidazolidin-1-yl)benzenesulfonate formation after 4 hrs by HPLC-MS analysis. The format is ADME. The note with it: recombinant enzyme.
Chain of Cytochrome P450 3A4 (P08684 whole entry): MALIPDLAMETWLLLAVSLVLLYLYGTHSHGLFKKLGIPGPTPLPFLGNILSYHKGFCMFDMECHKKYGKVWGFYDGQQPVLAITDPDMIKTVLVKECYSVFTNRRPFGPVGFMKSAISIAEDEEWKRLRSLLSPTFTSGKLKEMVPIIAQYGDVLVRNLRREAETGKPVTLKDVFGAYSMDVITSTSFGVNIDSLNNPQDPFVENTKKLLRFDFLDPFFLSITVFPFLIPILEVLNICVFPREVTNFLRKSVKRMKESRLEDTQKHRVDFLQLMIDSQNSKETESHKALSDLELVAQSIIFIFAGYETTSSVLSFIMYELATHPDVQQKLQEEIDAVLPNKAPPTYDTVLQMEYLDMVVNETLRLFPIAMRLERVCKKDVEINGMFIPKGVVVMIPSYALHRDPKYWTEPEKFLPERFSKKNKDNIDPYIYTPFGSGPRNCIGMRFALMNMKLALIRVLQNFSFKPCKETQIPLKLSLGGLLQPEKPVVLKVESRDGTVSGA

As for `COc1cc(OS(=O)(=O)c2ccc(N3CCNC3=O)cc2)cc(OC)c1OC`, the Activity in the data set on MCF7 [1] amounted to 35.6%; with MDA-MB-468 [2] it was 10.6%; in the data set with MDA-MB-468 [3], 1.7%.

One may read the IC50 as the midpoint of a concentration-inhibition curve. Low readings indicate higher potency, high ones lower potency. The molecule `CCCCN1CCN(c2ccc(S(=O)(=O)Oc3cc(OC)c(OC)c(OC)c3)cc2)C1=O` had an IC50 in the data set with HT-29 of 3.6 µM. In data set [4], the “Ratio IC50” value is recorded as 360. The Activity in the data set with MCF7 [5] was 4.3%. Also, the result with MDA-MB-231, in the data set filed under Homo sapiens [7], with MDA-MB-468 [8], with MDA-MB-468 [9] and with MDA-MB-468 [10] was inactive. Besides, the result in the data set listed under Homo sapiens [6], in the data set with MDA-MB-468 [11] and with MDA-MB-468 [12] was Active. Moreover, the Drug metabolism entry at Cytochrome P450 1A2, on Cytochrome P450 1B1 and on Cytochrome P450 3A4 was “Metabolite_Notdetected” in each case.
